The values that follow come from publication PMC9904295 (Drug Delivery, 2023).

Molecules are shown by their SMILES.

A short description of data set [1]: Pharmacokinetic study in rats, intravenous. The format is in vivo, Sprague-Dawley rats. To be noted: i.v., 5 mg/kg in OXA. The essentials: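 Twelve Sprague-Dawley rats (half male) were split into two groups and given one i.v. dose equivalent to 5 mg/kg. The free drug was prepared in 5% glucose. Retro-orbital blood was taken at 0.083–24 h and centrifuged at 12,000 rpm for 5 min. Plasma drug was measured by UPLC-MS/MS and total Pt by ICP-MS. Non-compartmental analysis gave AUC, Cmax, t1/2, MRT and CL; mean ± SD, n = 6.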

Data set [2] is described as follows: Toxicity evaluation after repeated dosing. The format is in vivo. The settings on record: ICR mice. The method in brief:
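Male ICR mice (17–18 g) were randomised into six groups (n = 10), with 5% glucose as control. Test compound was given i.v. every 3 days for five doses at 7.5 or 10 mg/kg (free form) or 7.5, 10 or 15 mg/kg drug-equivalent (nanoparticle). At the end, organs were harvested for viscera index, whole blood was taken for routine counts, and serum TP, ALB, UREA and Cr were measured. Data are mean ± SD, Student's t test.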

A further data set concerns SW620 cells. Kind of data set: In vivo antitumor efficacy in xenograft tumor-bearing mice. Also on record: species or system BALB/c nude mice. The settings on record: xenograft tumor-bearing nude mice, i.v. once a week. The essentials: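 Male BALB/c nude mice (18–20 g) were inoculated with 3 × 10^6 SW620 cells at the right third fat pad. At tumors of about 100–200 mm3 they were randomised into six groups, with 5% glucose as control. Test compound was given i.v. by tail vein once a week for 4 weeks at 5 or 10 mg/kg (free form) or 5, 10 or 20 mg/kg (nanoparticle). Tumor volume (L × W × W/2) and body weight were measured three times weekly, and RTV = V/V0. Tumors were weighed at the end; n = 6, mean ± SD, Student's t test.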

The mark [3] stands for this setting: analyte total Pt (ICP-MS) in plasma.

For `O=C1[O][Pt]2([NH][C@@H]3CCCC[C@H]3[NH]2)[O]C1=O` [OXA, oxaliplatin], in data set [1] (analyte OXA in plasma), the AUC0-t was found to be 1940 ± 390 ng·h/mL, the “AUC0-∞” value was determined as 2030 ± 550 ng·h/mL, the CL is given as 2,580 ± 560 mL/h/kg and the Cmax was determined as 9580 ± 1420 ng/mL. Moreover, in data set [1] (analyte OXA in plasma), the T1/2 worked out at 0.16 ± 0.07 h and the Vz was 567 ± 70 mL/kg. Also, in data set [1] (setting [3]), the AUC0-t is 13000 ± 3440 ng·h/mL, the “AUC0-∞” value is 19980 ± 5650 ng·h/mL, the CL turned out to be 127.98 ± 36.2 mL/h/kg and the Cmax worked out at 4760 ± 680 ng/mL. For the same molecule, in data set [1] (setting [3]), the T1/2 is listed as 17.52 ± 0.52 h and the Vz was 3,220 ± 818 mL/kg. Also, the UREA result in data set [2] (10 mg/kg i.v. every 3 days for five times) was “significant decrease”. In addition, the “biochemical indexes (TP, ALB, UREA, Cr)” value in data set [2] (i.v. every 3 days for five times, except UREA at 10 mg/kg) is “No significant change”. Also, the “tumor growth inhibition, dose dependence” value in the data set on SW620 cells was “dose-dependent tumor growth inhibition”.
